Data as given in ChEMBL document CHEMBL2331117 (J Med Chem, 2013).
Converted amounts (≈) assume the structure as drawn.

Key:
[1] = Drug uptake in tumor of athymic mouse xenografted with human MCF7 cells at 100 mg/kg, po after 4 hrs; assay type: ADME, organism-based, Neoplasm; parameters: dose 100 mg/kg, route oral; conditions: read-out: Drug uptake
Mus musculus [2] = assay: In vivo inhibition of mTORC1-mediated phosphorylation of pS6 at (serine 240/244) in human MCF7 cells xenografted into athymic nude mouse at 100 mg/kg, po after 32 hrs by Western blotting analysis relative to control; assay type: functional; conditions: MCF7, 32 h
In short: (§1)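 MCF-7 cells (DMEM, 10% FBS) were implanted subcutaneously at 5 × 10^6 cells in 50% cold HBSS/50% growth-factor-reduced matrigel into the hindflank of 5−8 week old female nude mice. At tumor size 40−150 mg, mice received a single oral dose of 100 mg/kg. Tumor lysates were pooled per group. Phospho-AKT (S473, T308), p70S6K (T389), S6 (S240/244) and 4E-BP1 (T37/46) were measured by Western blot normalized to α-tubulin.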

Mus musculus [3] = assay: In vivo inhibition of mTORC1-mediated phosphorylation of pS6 at (serine 240/244) in human MCF7 cells xenografted into athymic nude mouse at 100 mg/kg, po after 24 hrs by Western blotting analysis relative to control; assay type: functional; conditions: MCF7, 24 h; in short: as §1
Mus musculus [4] = assay: In vivo inhibition of mTORC1-mediated phosphorylation of pS6 at (serine 240/244) in human MCF7 cells xenografted into athymic nude mouse at 100 mg/kg, po after 8 hrs by Western blotting analysis relative to control; assay type: functional; conditions: MCF7, 8 h; in short: as §1
Mus musculus [5] = assay: In vivo inhibition of mTORC1-mediated phosphorylation of pS6 at (serine 240/244) in human MCF7 cells xenografted into athymic nude mouse at 100 mg/kg, po after 1 hr by Western blotting analysis relative to control; assay type: functional; conditions: MCF7, 1 h; in short: as §1
Mus musculus [6] = assay: In vivo inhibition of mTOR1-mediated phosphorylation of p70S6K at […] in human MCF7 cells xenografted into athymic nude mouse at 100 mg/kg, po after 8 hrs by Western blotting analysis relative to control; assay type: functional; conditions: MCF7, 8 h
Mus musculus [7] = assay: In vivo inhibition of mTORC1-mediated phosphorylation of p70S6K at […] in human MCF7 cells xenografted into athymic nude mouse at 100 mg/kg, po after 4 hrs by Western blotting analysis relative to control; assay type: functional; conditions: MCF7, 4 h; in short: as §1
Mus musculus [8] = assay: In vivo inhibition of mTORC2-mediated phosphorylation of AKT at serine 473 in human MCF7 cells xenografted into athymic nude mouse at 100 mg/kg, po after 8 hrs by Western blotting analysis relative to control; assay type: functional; conditions: MCF7, 8 h; in short: as §1
[9] = Drug uptake in tumor of athymic mouse xenografted with human PC3 cells at 100 mg/kg, po after 1 hr; assay type: ADME, organism-based, Neoplasm, PC-3; parameters: dose 100 mg/kg, route oral; conditions: read-out: Drug uptake
In short: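 PC-3 cells (3 × 10⁶, passages 10–14, in ice-cold HBSS) were implanted sc in 5–8 week old male nude mice. Tumors of 200–500 mg received a single oral 100 mg/kg dose. Plasma and tumor were collected at 1, 4, 8, 16, 24 and 32 h and homogenized in buffer. Lysates were pooled per group (n = 5), and phospho-proteins were measured by Western blot normalized to α-tubulin.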

Mus musculus [10] = assay: In vivo inhibition of mTORC1-mediated phosphorylation of 4EBP1 at ([…]) in human PC3 cells xenografted into athymic nude mouse at 100 mg/kg, po after 32 hrs by Western blotting analysis relative to control; assay type: functional; conditions: PC-3, 32 h
In short: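 PC-3 cells grown in DMEM with 20% FBS were implanted subcutaneously at 3 × 10^6 cells in ice-cold HBSS into the hindflank of 5−8 week old male nude mice. At tumor size 200−500 mg, mice received a single oral dose of 100 mg/kg. Plasma and tumors were collected at 1, 4, 8, 16, 24 and 32 h. Tumor lysates from each group (n = 5) were pooled. Phospho-proteins were quantified by Western blot and normalized to α-tubulin.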

[11] = target: Vascular endothelial growth factor receptor 1 (Homo sapiens, UniProt P17948); assay: Inhibition of FLT1 (unknown origin)
Vascular endothelial growth factor receptor 1, sequence (P17948 whole entry): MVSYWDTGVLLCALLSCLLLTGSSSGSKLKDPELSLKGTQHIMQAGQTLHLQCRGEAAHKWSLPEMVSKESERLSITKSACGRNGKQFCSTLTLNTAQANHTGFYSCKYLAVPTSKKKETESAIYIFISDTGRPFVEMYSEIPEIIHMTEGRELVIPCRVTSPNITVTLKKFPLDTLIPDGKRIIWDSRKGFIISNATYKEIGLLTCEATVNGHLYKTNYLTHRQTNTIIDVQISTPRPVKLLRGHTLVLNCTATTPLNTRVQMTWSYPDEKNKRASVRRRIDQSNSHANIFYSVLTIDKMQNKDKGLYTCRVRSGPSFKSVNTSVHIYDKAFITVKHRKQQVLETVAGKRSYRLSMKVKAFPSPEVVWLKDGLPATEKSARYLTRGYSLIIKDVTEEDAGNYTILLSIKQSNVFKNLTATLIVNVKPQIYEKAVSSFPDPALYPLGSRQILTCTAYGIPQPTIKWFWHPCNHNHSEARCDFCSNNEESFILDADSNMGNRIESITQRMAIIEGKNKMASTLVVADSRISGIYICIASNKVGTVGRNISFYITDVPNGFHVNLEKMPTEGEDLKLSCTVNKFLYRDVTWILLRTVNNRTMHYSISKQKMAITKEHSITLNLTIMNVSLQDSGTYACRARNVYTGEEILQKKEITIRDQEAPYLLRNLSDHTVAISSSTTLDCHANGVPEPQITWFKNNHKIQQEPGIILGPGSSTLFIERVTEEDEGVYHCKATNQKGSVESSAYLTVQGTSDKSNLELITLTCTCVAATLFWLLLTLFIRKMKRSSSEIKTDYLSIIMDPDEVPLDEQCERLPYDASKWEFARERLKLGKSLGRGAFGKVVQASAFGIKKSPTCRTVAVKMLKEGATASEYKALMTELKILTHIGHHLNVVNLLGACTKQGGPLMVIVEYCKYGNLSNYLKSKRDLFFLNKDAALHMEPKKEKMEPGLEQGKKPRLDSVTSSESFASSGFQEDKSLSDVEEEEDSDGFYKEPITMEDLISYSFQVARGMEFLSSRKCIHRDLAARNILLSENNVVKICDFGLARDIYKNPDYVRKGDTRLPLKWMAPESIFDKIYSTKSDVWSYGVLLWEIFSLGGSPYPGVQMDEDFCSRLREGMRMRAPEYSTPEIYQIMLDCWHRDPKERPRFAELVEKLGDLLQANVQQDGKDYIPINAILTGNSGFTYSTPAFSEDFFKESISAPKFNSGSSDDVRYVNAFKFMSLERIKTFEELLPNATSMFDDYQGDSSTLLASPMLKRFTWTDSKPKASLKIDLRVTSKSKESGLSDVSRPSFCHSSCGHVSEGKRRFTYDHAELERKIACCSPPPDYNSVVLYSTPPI

[12] = target: Receptor tyrosine-protein kinase erbB-2 (Homo sapiens, UniProt P04626); assay: Inhibition of ERBB2 (unknown origin)
Receptor tyrosine-protein kinase erbB-2, sequence (P04626 whole entry): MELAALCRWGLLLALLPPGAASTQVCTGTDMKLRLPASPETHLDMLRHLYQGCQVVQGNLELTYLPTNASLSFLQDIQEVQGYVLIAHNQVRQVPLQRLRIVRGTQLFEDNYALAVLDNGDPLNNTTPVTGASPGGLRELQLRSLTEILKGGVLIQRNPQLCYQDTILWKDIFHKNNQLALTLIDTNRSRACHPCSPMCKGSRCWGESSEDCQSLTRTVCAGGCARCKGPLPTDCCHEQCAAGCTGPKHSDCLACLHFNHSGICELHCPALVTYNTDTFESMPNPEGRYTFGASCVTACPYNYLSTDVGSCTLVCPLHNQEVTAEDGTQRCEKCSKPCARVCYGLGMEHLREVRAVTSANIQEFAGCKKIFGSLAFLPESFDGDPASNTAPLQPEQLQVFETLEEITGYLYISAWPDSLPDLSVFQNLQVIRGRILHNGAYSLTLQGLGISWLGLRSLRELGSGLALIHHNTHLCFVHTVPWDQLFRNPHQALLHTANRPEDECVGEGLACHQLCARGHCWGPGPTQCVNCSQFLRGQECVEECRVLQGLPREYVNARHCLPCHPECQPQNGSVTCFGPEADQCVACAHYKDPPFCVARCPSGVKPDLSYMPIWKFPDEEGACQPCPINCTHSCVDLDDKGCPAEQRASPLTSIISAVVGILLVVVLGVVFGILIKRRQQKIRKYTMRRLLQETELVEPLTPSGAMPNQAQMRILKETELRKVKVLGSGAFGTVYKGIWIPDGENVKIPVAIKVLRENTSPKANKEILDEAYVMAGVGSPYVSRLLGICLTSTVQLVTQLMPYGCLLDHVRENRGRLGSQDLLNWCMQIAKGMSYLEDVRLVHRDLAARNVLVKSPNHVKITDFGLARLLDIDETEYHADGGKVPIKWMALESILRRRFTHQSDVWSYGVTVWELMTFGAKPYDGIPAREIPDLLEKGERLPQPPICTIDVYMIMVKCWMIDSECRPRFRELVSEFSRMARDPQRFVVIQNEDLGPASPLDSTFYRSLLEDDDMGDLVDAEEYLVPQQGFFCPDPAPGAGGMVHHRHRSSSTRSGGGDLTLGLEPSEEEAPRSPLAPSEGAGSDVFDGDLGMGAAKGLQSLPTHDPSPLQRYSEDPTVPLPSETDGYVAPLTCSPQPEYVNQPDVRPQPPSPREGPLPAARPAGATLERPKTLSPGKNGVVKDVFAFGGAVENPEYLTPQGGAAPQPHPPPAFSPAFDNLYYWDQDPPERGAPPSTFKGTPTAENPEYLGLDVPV
In short: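 Part of a 141-protein-kinase selectivity panel run either in house or by an outside contract lab. IC50 is reported as the average of at least two determinations.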

[13] = target: Phosphatidylinositol 3-kinase catalytic subunit type 3 (Homo sapiens, UniProt Q8NEB9); assay: Inhibition of VPS34 (unknown origin)
[14] = Volume of distribution at steady state in athymic nude mouse at 10 mg/kg, iv; assay type: ADME, organism-based; parameters: dose 10 mg/kg, route intravenous; conditions: in vivo, read-out: Vdss
[15] = Half life in Beagle dog at 3 mg/kg, iv; assay type: ADME, organism-based, Canis lupus familiaris; parameters: dose 3 mg/kg, route intravenous; conditions: in vivo
In short: (§2)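 Single-dose PK: female athymic nude mice (10 mg/kg), female CD rats and male beagle dogs (3 mg/kg), male cynomolgus monkeys (3 mg/kg), given iv and by oral gavage. Solution in EPW (5% ethanol/45% PEG400/water), with 1:2 HCl (m/m) for mouse, rat and dog and 1:1.5 HCl (m/m) for monkey. Plasma levels followed over 24 h.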

[16] = Cmax in Beagle dog at 3 mg/kg, iv; assay type: ADME, organism-based, Canis lupus familiaris; parameters: dose 3 mg/kg, route intravenous; conditions: in vivo; in short: as §2
Plasma = assay: Plasma concentration in athymic mouse plasma xenografted with human MCF7 cells at 100 mg/kg, po after 32 hrs; assay type: ADME, organism-based; parameters: dose 100 mg/kg, route oral; conditions: in vivo, BLD = below limit of detection
In short: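 MCF-7 cells (5 × 10^6, in 50% cold HBSS/50% growth-factor-reduced matrigel) were implanted subcutaneously in the hindflank of 5–8 week old female nude mice. At 40–150 mg tumour size, mice received a single oral dose of 100 mg/kg, and plasma was sampled at the listed times after dosing.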

MCF7 = assay: Antitumor activity against human MCF7 cells xenografted in athymic nude mouse at 100 mg/kg, po qd for 14 days relative to control; assay type: functional
In short: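 Female athymic nude (NCr) mice, 5–8 weeks old, bearing subcutaneous MCF-7 tumors staged at 100–200 mg. Compound given orally qd for 14 days at 50 or 100 mg/kg as a solution/fine suspension in water with a 1:1 molar ratio of 1 N HCl. Caliper tumor mass = length × width²/2, measured twice weekly; body mass recorded daily.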

[17] = Drug uptake in tumor of athymic mouse xenografted with human MCF7 cells at 100 mg/kg, po after 32 hrs; assay type: ADME, organism-based, Neoplasm; parameters: dose 100 mg/kg, route oral; conditions: read-out: Drug uptake
[18] = Cmax in CD rat at 3 mg/kg, iv; assay type: ADME, organism-based; parameters: dose 3 mg/kg, route intravenous; conditions: in vivo; in short: as §2
[19] = Plasma protein binding in mouse at 5 uM; assay type: ADME, cell-free; conditions: read-out: PPB (converted)
Cytochrome P450 2C9 = Cytochrome P450 2C9 (Homo sapiens, UniProt P11712); assay: Inhibition of CYP2C9 (unknown origin); assay type: ADME
Cytochrome P450 2C9, sequence (P11712 whole entry): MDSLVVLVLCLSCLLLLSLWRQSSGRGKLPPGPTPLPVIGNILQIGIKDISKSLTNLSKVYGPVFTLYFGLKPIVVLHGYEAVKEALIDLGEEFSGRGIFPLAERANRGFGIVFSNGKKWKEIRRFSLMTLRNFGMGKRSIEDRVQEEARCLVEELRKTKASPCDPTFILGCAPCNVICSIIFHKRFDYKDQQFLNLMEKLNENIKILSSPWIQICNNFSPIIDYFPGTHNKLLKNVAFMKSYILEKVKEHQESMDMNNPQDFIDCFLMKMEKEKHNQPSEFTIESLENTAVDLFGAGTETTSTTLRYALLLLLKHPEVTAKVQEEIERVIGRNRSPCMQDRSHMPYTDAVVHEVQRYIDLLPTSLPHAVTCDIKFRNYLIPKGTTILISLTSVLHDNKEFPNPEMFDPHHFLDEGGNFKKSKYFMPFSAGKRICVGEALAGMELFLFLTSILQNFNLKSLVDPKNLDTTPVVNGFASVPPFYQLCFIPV

[20] = Kinetic solubility of the compound; assay type: physicochemical; conditions: read-out: Kinetic_solubility
[21] = Apparent permeability across MDCK cells; assay type: ADME, cell-based, Canis lupus familiaris; conditions: dog
[22] = target: Phosphatidylinositol 4,5-bisphosphate 3-kinase catalytic subunit alpha isoform (Homo sapiens, UniProt P42336); assay: Inhibition of PI3Kalpha (unknown origin) using PIP2 as substrate after 2 hrs by luminescence assay
Phosphatidylinositol 4,5-bisphosphate 3-kinase catalytic subunit alpha isoform, sequence (P42336 whole entry, canonical isoform): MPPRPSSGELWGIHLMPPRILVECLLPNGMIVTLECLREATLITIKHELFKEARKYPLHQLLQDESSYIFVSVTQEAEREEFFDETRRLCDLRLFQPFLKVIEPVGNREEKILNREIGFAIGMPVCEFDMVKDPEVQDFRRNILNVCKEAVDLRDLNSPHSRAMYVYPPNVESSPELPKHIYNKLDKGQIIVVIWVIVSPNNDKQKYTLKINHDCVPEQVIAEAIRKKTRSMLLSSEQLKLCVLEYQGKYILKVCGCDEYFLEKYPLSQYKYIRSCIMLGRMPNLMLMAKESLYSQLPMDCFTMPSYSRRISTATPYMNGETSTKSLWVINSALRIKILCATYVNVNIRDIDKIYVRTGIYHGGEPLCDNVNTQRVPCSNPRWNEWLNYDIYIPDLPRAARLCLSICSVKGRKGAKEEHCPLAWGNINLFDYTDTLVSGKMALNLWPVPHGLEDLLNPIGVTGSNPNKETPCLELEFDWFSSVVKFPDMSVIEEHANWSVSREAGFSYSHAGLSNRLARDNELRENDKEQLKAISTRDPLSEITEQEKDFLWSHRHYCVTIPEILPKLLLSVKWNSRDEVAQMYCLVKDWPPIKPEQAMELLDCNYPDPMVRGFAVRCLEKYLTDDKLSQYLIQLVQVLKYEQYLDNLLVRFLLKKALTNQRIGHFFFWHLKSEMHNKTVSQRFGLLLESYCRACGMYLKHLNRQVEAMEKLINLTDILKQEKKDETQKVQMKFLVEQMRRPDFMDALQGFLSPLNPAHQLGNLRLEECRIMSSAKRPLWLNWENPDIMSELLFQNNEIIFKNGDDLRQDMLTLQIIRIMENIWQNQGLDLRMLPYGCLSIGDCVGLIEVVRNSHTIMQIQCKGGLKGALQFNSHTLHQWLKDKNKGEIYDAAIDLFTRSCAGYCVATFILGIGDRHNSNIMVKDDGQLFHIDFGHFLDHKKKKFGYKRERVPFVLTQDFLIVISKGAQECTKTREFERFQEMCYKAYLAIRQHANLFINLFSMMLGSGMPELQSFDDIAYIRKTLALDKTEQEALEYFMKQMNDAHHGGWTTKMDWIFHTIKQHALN

Casein kinase II = Casein kinase II (Homo sapiens, UniProt P19784+P67870+P68400); assay: Inhibition of CK2 (unknown origin); assay type: protein-complex assay
[23] = target: Serine/threonine-protein kinase pim-1 (Homo sapiens, UniProt P11309); assay: Inhibition of PIM1 (unknown origin)
Serine/threonine-protein kinase pim-1, sequence (P11309 whole entry): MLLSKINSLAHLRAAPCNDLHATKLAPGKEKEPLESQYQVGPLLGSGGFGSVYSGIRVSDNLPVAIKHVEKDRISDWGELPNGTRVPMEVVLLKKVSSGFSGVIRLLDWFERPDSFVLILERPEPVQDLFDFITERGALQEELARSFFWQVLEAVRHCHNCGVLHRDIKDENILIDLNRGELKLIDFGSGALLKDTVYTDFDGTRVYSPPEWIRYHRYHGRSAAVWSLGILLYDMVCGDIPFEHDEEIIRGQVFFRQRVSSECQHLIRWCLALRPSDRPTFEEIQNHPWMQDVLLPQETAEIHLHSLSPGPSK

concentration at 4 h [1]: 35.9 µM
concentration at 1 h [9]: 28.8 µM
IC50 [11]: > 3.5 µM
IC50 [12]: > 3.5 µM
IC50 [13]: > 3.5 µM
Vd [14]: 1.96 L/kg
half-life [15]: 6.11 h
Cmax [16]: 2.28 µM
Cp (Plasma): BLD
concentration at 32 h [17]: 0.1 µM
Cmax [18]: 4.12 µM
fraction unbound at 5 µM [19]: 0.16
INH (Cytochrome P450 2C9): 10.6 µM
solubility kinetic [20]: 232 µM (≈ 106 µg/mL)
Papp [21]: 15.1 ×10⁻⁶ cm/s
IC50 [22]: > 3 µM
IC50 (Casein kinase II): > 10 µM
IC50 [23]: > 3.5 µM
SMILES: Cc1c(C(=O)N2CCOc3ccc(-c4ccc(N)nc4)cc3C2)ccc(S(C)(=O)=O)c1F
inhibition in vivo at 100 mg/kg (Mus musculus [2]): -3%
inhibition in vivo at 100 mg/kg (Mus musculus [3]): -24%
inhibition in vivo at 100 mg/kg (Mus musculus [4]): 98%
inhibition in vivo at 100 mg/kg (Mus musculus [5]): 96%
inhibition in vivo at 100 mg/kg (Mus musculus [6]): 81%
inhibition in vivo at 100 mg/kg (Mus musculus [7]): 85%
inhibition in vivo at 100 mg/kg (Mus musculus [8]): 89%
inhibition in vivo at 100 mg/kg (Mus musculus [10]): 33%
Activity (MCF7): 40%
